Drawing on the RNAGym collection of RNA variant scans (doi:10.1002/anie.201605470), this text covers self-cleavage for 49 variants.

The labels stand for the following.
B1: Osa-1-4 twister ribozyme (parent)
chain: CCGCCUAACACUGCCAAUGCCGGUCCCAAGCCCGGAUAAAAGUGGAGGGGGCGG

The variants in this data set derive from B1. As to the kind of experiment: self-cleavage, relative activity (ratio to wild type); higher = more cleavage; co-transcriptional. Summed up:
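Relative activity is the fraction cleaved divided by that of the wild-type ribozyme. The library came from a DNA template for a 54-nucleotide Oryza sativa twister ribozyme, doped at the 48 positions downstream of the cleavage site with 97 % wild-type base and 1 % of each other base. After 2 h of in vitro transcription at 37 °C with co-transcriptional self-cleavage, the RNA was reverse-transcribed with a template-switching oligonucleotide, amplified by PCR and deep-sequenced, and reads with or without upstream sequence gave the cleavage status.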
On to CCGCCUAACACUGCCAAUGCCGGCCCCAAGCCCGGAUAAAACUGGAGGGGGCGG [G42C U24C], for which the self-cleavage amounted to 0.05.

In the case of CCGCCUAACACUGCCAAUGCCGGACCCAAGCCCGGAUAAAACUGGAGGGGGCGG [G42C U24A], the self-cleavage was 0.05.

Consider CCGCCUAACACUGCCAAAGCCGGUCCCAAGCCCGGAUAAAAAUGGAGGGGGCGG [G42A U18A], for which the self-cleavage came out at 0.71. Regarding CCGCCUAACACUGCCAAGGCCGGUCCCAAGCCCGGAUAAAAAUGGAGGGGGCGG [G42A U18G], the self-cleavage worked out at 0.66.

In the case of CCGCCUAACACUGCCAACGCCGGUCCCAAGCCCGGAUAAAAAUGGAGGGGGCGG [G42A U18C], the self-cleavage is 0.44. As for CCGCCUAACACUGCCAAUGCCGGUCCCAAGCCCGGAUAAAAAUGGAGGGGACGG [G42A G51A], the self-cleavage was found to be 0.28. Consider CCGCCUAACACUGCCAAUGCCGGUCCCAAGCCCGGAUAAAAAUGGAGGGGCCGG [G42A G51C], for which the self-cleavage came to 0.06. To CCGCCUAACACUGCCAAUGCCGGUCCCAAGCCCGGAUAAAAAUGGAGGGGUCGG [G42A G51U] belongs 0.1; to CCGCCUAACACUGCCAAUGCCGGUCCCAAGCCCGGAUAAAUGCGGAGGGGGCGG [A41U U43C], 0.33. On to CCGCCUAACACUGCCAAUGCCGGUCCCAAGCCCGGAUAAAUGGGGAGGGGGCGG [A41U U43G], for which the self-cleavage was 0.32. On to CCGCCUAACACUGCCAAUGCCGGUCCCAAGCCCGGAUAAAUGAGGAGGGGGCGG [A41U U43A], for which the self-cleavage amounted to 0.81. CCGCCUAACACUGCCAAUGCCGGUCCCAAGCCCGGAUAAAACUGGAGAGGGCGG [G42C G48A]: the self-cleavage stood at 0.05.

As for CCGCCUAACACUGCCAAUGCCGGUCCCAAGCCCGGAUAAAACUGGAGCGGGCGG [G42C G48C], the self-cleavage came to 0.07. On to CCGCCUAACACUGCCAAUGCCGGUCCCAAGCCCGGAUAAAACUGGAGUGGGCGG [G42C G48U], for which the self-cleavage was 0.04.

For CCGCCUAACACUGCCAAUGCCGGUCCCAAGCCCGGAUAAAAAUGGAGGGGGCGC [G42A G54C], the self-cleavage stood at 0.82. In the case of CCGCCUAACACUGCCAAUGCCGGUCCCAAGCCCGGAUAAAAAUGGAGGGGGCGA [G42A G54A], the self-cleavage turned out to be 0.76. In the case of CCGCCUAACACUGCCAAUGCCGGUCCCAAGCCCGGAUAAAAAUGGAGGGGGCGU [G42A G54U], the self-cleavage is 0.8. For the variant CCGCCUAACACUGCCAAUGCCGGUCCCAAGCCCGGACAAAACUGGAGGGGGCGG [G42C U37C], the self-cleavage stood at 0.34. To CCGCCUAACACUGCCAAUGCCGGUCCCAAGCCCGGAGAAAACUGGAGGGGGCGG [G42C U37G] belongs 0.39; to CCGCCUAACACUGCCAAUGCCGGUCCCAAGCCCGGAAAAAACUGGAGGGGGCGG [G42C U37A], 0.21. Consider CCGCCUAACACUGCCAAUGCCGGUCCCAAGCCCGGAUAAAAAUGGAGGCGGCGG [G42A G49C], for which the self-cleavage worked out at 0.07. In the case of CCGCCUAACACUGCCAAUGCCGGUCCCAAGCCCGGAUAAAAAUGGAGGUGGCGG [G42A G49U], the self-cleavage was determined as 0.06. Consider CCGCCUAACACUGCCAAUGCCGGUCCCAAGCCCGGAUAAAAAUGGAGGAGGCGG [G42A G49A], for which the self-cleavage worked out at 0.07. Regarding CCGCCUAACACUGCCAAUGCCGGUCCCAAGCCCGGAUAAAACUGGAGGGGGCCG [G42C G53C], the self-cleavage turned out to be 0.07. CCGCCUAACACUGCCAAUGCCGGUCCCAAGCCCGGAUAAAACUGGAGGGGGCUG [G42C G53U]: the self-cleavage was found to be 0.08. With CCGCCUAACACUGCCAAUGCCGGUCCCAAGCCCGGAUAAAACUGGAGGGGGCAG [G42C G53A], the self-cleavage was determined as 0.14. For CCGCCUAACACUGCCAAUGCCGGGCCCAAGCCCGGAUAAAAAUGGAGGGGGCGG [G42A U24G], the self-cleavage was 0.03.

Turning to CCGCCUAACACUGCCAAUGCCGGCCCCAAGCCCGGAUAAAAAUGGAGGGGGCGG [G42A U24C], the self-cleavage was found to be 0.06. Regarding CCGCCUAACACUGCCAAUGCCGGACCCAAGCCCGGAUAAAAAUGGAGGGGGCGG [G42A U24A], the self-cleavage was 0.05.

Turning to CCGCCUAACACUGCCAAUGCCGGUCCCAAGCCCGGAUAAAACUGGAAGGGGCGG [G42C G47A], the self-cleavage turned out to be 0.06. Turning to CCGCCUAACACUGCCAAUGCCGGUCCCAAGCCCGGAUAAAACUGGAUGGGGCGG [G42C G47U], the self-cleavage was found to be 0.06.

As to CCGCCUAACACUGCCAAUGCCGGUCCCAAGCCCGGAUAAAACUGGACGGGGCGG [G42C G47C], the self-cleavage amounted to 0.06.

Consider CCGCCUAACACUGCCAAUGCCGGUCCCAAGCCCGGACAAAUGUGGAGGGGGCGG [A41U U37C], for which the self-cleavage stood at 1.03. With CCGCCUAACACUGCCAAUGCCGGUCCCAAGCCCGGAGAAAUGUGGAGGGGGCGG [A41U U37G], the self-cleavage worked out at 1.02. In the case of CCGCCUAACACUGCCAAUGCCGGUCCCAAGCCCGGAAAAAUGUGGAGGGGGCGG [A41U U37A] it was 0.98; in that of CCGCCUAACACCGCCAAUGCCGGUCCCAAGCCCGGAUAAAACUGGAGGGGGCGG [G42C U12C], 0.08; in that of CCGCCUAACACAGCCAAUGCCGGUCCCAAGCCCGGAUAAAACUGGAGGGGGCGG [G42C U12A], 0.09. For CCGCCUAACACGGCCAAUGCCGGUCCCAAGCCCGGAUAAAACUGGAGGGGGCGG [G42C U12G], the self-cleavage was determined as 0.06. As for CCGCCUAACACUGCCAAUGCCGGUCCCAAGCCCGGAUAAAAUUAGAGGGGGCGG [G42U G44A], the self-cleavage worked out at 0.35.

As to CCGCCUAACACUGCCAAUGCCGGUCCCAAGCCCGGAUAAAAUUCGAGGGGGCGG [G42U G44C], the self-cleavage is 0.26. Turning to CCGCCUAACACUGCCAAUGCCGGUCCCAAGCCCGGAUAAAACUAGAGGGGGCGG [G42C G44A], the self-cleavage came to 0.24.

Turning to CCGCCUAACACUGCCAAUGCCGGUCCCAAGCCCGGAUAAAACUUGAGGGGGCGG [G42C G44U], the self-cleavage stood at 0.11. Consider CCGCCUAACACUGCCAAUGCCGGUCCCAAGCCCGGAUAAAACUCGAGGGGGCGG [G42C G44C], for which the self-cleavage was determined as 0.19. For CCGCCUAACACGGCCAAUGCCGGUCCCAAGCCCGGAUAAAAAUGGAGGGGGCGG [G42A U12G], the self-cleavage worked out at 0.09. With CCGCCUAACACCGCCAAUGCCGGUCCCAAGCCCGGAUAAAAAUGGAGGGGGCGG [G42A U12C], the self-cleavage turned out to be 0.1. As for CCGCCUAACACAGCCAAUGCCGGUCCCAAGCCCGGAUAAAAAUGGAGGGGGCGG [G42A U12A], the self-cleavage stood at 0.15.

As to CCGCCUAACACUGCCAAUGCCGGUCCCAAGCCCGGAUAAAAAUGCAGGGGGCGG [G42A G45C], the self-cleavage is 0.05. CCGCCUAACACUGCCAAUGCCGGUCCCAAGCCCGGAUAAAAAUGUAGGGGGCGG [G42A G45U]: the self-cleavage was 0.05. In the case of CCGCCUAACACUGCCAAUGCCGGUCCCAAGCCCGGAUAAAAAUGAAGGGGGCGG [G42A G45A], the self-cleavage was 0.08.
